Assay results from ChEMBL document CHEMBL3865796, “Novel (2,6-difluorophenyl)(2-(phenylamino)pyrimidin-4-yl)methanones with restricted conformation as potent non-nucleoside reverse transcriptase inhibitors against HIV-1” (Eur J Med Chem, 2016).

Legend:
[1] = Inhibition of wild type HIV-1 3B reverse transcriptase infected in human MT4 cells assessed as inhibition of viral replication after 5 days by cell titer glo based luciferase reporter gene assay; conditions: Human immunodeficiency virus 1, 3B, MT4, 120 h
[2] = Cytotoxicity against human MT4 cells assessed as decrease in cell viability after 5 days by cell titer glo based luciferase reporter gene assay; type: toxicity
Outline: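 Mock-infected MT-4 cells (pre-treated with RPMI) in complete RPMI (10% FBS, 1% P/S) received 1:3 serial DMSO dilutions of compound, further diluted 200-fold into medium, in a 384-well format. Incubated 5 days at 37 °C in a humidified incubator. Viability was read as CellTiter-Glo luminescence. CC50 is the concentration giving a 50% fall in signal, from a sigmoidal dose-response fit.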

[3] = Selectivity index, ratio of CC50 for human MT4 cells to EC50 for wild type HIV-1 3B reverse transcriptase infected in human MT4 cells; type: toxicity, cell-based; conditions: read-out: Ratio CC50/EC50
[4] = Inhibition of wild type HIV-1 3B reverse transcriptase infected in human MT4 cells assessed as inhibition of virus-induced cytopathic effect after 5 days incubation by Cell Titer Glo luminescence assay; conditions: Human immunodeficiency virus 1, 3B

Row | Structure (SMILES) | EC50 [1] [µM] | CC50 at 120 h [2] [µM] | selectivity ratio [3] | EC50 [4] [µM]
1 | N#Cc1ccc(Nc2ncc(Br)c(C(=O)c3c(F)cc(O)cc3F)n2)cc1 | > 57 | > 57 | 1 | –
2 | COc1ccc(C(=O)c2ccnc(Nc3ccc(C#N)cc3)n2)cc1 | 0.814 | > 57 | > 70 | 0.239
3 | N#Cc1ccc(Nc2ccnc(C(O)c3ccc(C#N)cc3)n2)cc1 (stereo not given) | > 57 | > 57 | 1 | –
4 | N#Cc1ccc(Nc2cc(F)c(C(=O)c3ccnc(Nc4ccc(C#N)cc4)n3)c(F)c2)cc1 | 0.31 | 51.9 | 167 | –
5 | N#Cc1cc(F)c(C(=O)c2ccnc(Cl)n2)c(F)c1 | > 57 | 30.5 | < 0.54 | –
6 | N#Cc1ccc(C(=O)c2ccnc(Cl)n2)cc1 | > 57 | 31.9 | < 0.56 | –
7 | COc1ccc(C(=O)c2ccnc(Cl)n2)cc1 | > 57 | 39.6 | < 0.69 | –
8 | N#Cc1ccc(Nc2ncc(Br)c(C(=O)c3ccc(C#N)cc3)n2)cc1 | 7.4 | > 57 | > 7.7 | –
9 | N#Cc1ccc(Nc2nccc(C(=O)c3ccc(C#N)cc3)n2)cc1 | 4.5 | > 57 | > 12.7 | –
10 | N#Cc1ccc(Nc2nccc(C(=O)c3c(F)cc(F)cc3F)n2)cc1 | 0.034 | > 57 | > 1680 | –
11 | O=C1Nc2ccc(Cl)cc2[C@@](C#CC2CC2)(C(F)(F)F)O1 [EFAVIRENZ] | 0.001 | 20.6 | – | –
12 | N#Cc1ccc(Nc2nc(C(=O)c3ccc(C#N)cc3)ncc2Br)cc1 | 27.7 | > 57 | > 2.06 | –
13 | COc1cc(F)c(C(=O)c2nc(Nc3ccc(C#N)cc3Br)ncc2Br)c(F)c1 | 18.9 | > 57 | > 3.02 | –
14 | COc1ccc(C(=O)c2nc(Nc3ccc(C#N)cc3)ncc2Br)cc1 | > 57 | 2.45 | < 0.04 | –
15 | N#Cc1ccc(Nc2ccnc(C(=O)c3ccc(C#N)cc3)n2)cc1 | 43 | > 57 | > 1.33 | –
16 | Cc1cc(C#N)cc(C)c1Oc1nc(Nc2ccc(C#N)cc2)nc(N)c1Br [ETRAVIRINE] | – | 5.88 | – | –
17 | COc1cc(F)c(C(=O)c2nc(Nc3ccc(C#N)cc3)ncc2Br)c(F)c1 | 0.069 | 38.7 | 561 | –
18 | N#Cc1ccc(Nc2nccc(C(=O)c3c(F)cc(C#N)cc3F)n2)cc1 | 0.051 | > 57 | > 1120 | –
19 | COc1cc(F)c(C(=O)c2ccnc(Nc3ccc(C#N)cc3)n2)c(F)c1 | 0.004 | > 57 | > 14200 | –
20 | O=C(c1ccnc(Cl)n1)c1c(F)cc(F)cc1F | > 57 | 40.1 | < 0.7 | –
21 | N#Cc1ccc(C(=O)c2nccc(Cl)n2)cc1 | > 57 | 16.5 | < 0.29 | –
22 | O=C(c1ccnc(Cl)n1)c1c(F)cc(Br)cc1F | > 57 | > 57 | 1 | –
23 | COc1cc(F)c(C(=O)c2ccnc(Cl)n2)c(F)c1 | > 57 | > 57 | 1 | –
24 | N#Cc1ccc(Nc2nccc(C(O)c3ccc(C#N)cc3)n2)cc1 (stereo not given) | 3.7 | > 57 | > 15.4 | –
